Calls of active or inactive are those of the source. The rule behind the calls is not given here.

For data set [1], the species on record is Homo sapiens. Kind of data set: Antihypertensive activity in hypertensive patients assessed as placebo-corrected systolic BP at 7 mg/day.
The species entered for data set [2] is Homo sapiens. Kind of data set: Antihypertensive activity in hypertensive patients assessed as placebo-corrected diastolic BP at 7 mg/day.
Data set [3] deals with 11-beta-HSD1 (Rattus norvegicus). The data set can be described thus: Binding affinity to rat liver microsomal 11beta-HSD1 by radiometric competition assay.
The species entered for data set [4] is Homo sapiens. Kind of data set: Antihypertensive activity in hypertensive patients assessed as placebo-corrected systolic BP at 6 mg/day.
The species entered for data set [5] is Homo sapiens. Kind of data set: Antihypertensive activity in hypertensive patients assessed as placebo-corrected diastolic BP at 6 mg/day.
Data set [6] in a line: Drug level in spontaneously hypertensive rat CSF at 10 mg/kg measured after 24 hrs. The format is ADME, organism-based, Cerebrospinal fluid. To be noted: read-out: Drug uptake. Also on record: dose 10 mg/kg. The gist of the method: (§1)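 Rats received 10 mg/kg and were sacrificed at peak (about 4 h) or trough (about 24 h) post dose. Total and free drug were measured in plasma, isolated brain and CSF, and the brain/plasma ratio was derived from these.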

Data set [7] is described as follows: Total drug level in spontaneously hypertensive rat brain at 10 mg/kg measured after 24 hrs. To be noted: read-out: Drug uptake. In kind it is ADME, organism-based. Also on record: dose 10 mg/kg. The gist of the method:
as §1

Data set [8] relates to Brain. Kind of data set: Free drug level in spontaneously hypertensive rat brain at 10 mg/kg measured after 24 hrs. In kind it is ADME, organism-based. Also on record: dose 10 mg/kg. To be noted: in vivo. The gist of the method: as §1
The subject of data set [9] is Plasma. The data set can be described thus: Free plasma concentration in spontaneously hypertensive rat at 10 mg/kg measured after 24 hrs. The format is ADME, organism-based. Also on record: dose 10 mg/kg. The note with it: in vivo. The gist of the method:
as §1

The test system of data set [10] is Mus musculus. The data set can be described thus: Antihypertensive activity in telemeterized wild type mouse assessed as reduction in systolic BP at 30 mg/kg/day for 11 days. The format is functional. The gist of the method:
(§2)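 Telemeterized 11β-HSD1 knockout mice and wild-type controls (not littermates) were dosed at 30 mg/kg/day. Systolic BP change was compared with vehicle-treated mice of each genotype, and plasma exposure was also measured.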

Data set [11] is described as follows: Drug level in spontaneously hypertensive rat CSF at 10 mg/kg measured after 4 hrs. The format is ADME, organism-based, Cerebrospinal fluid. Also on record: dose 10 mg/kg. To be noted: read-out: Drug uptake. The gist of the method:
as §1

Data set [12] deals with 11-beta-hydroxysteroid dehydrogenase 1 (Rattus norvegicus, UniProt P16232). Kind of data set: Inhibition of rat 11beta-HSD1.
Sequence of 11-beta-hydroxysteroid dehydrogenase 1 (P16232 whole entry): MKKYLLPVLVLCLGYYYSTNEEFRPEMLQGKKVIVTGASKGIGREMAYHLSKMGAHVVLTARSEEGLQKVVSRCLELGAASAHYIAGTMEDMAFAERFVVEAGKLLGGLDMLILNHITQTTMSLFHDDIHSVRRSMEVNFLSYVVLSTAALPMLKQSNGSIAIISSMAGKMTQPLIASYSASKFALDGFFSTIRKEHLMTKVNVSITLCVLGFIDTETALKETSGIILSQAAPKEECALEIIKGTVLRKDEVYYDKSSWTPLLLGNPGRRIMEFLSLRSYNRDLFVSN
Data set [13] relates to Rattus norvegicus. The data set can be described thus: Antihypertensive activity in spontaneously hypertensive rat model assessed as reduction in systolic BP at 10 mg/kg for 7 days. The format is functional. The gist of the method: (§3)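 Spontaneously hypertensive rats implanted with telemetry abdominal aorta catheters and dosed daily at 10 mg/kg over 7 days. Heart rate and systolic and diastolic BP were recorded, with change from baseline compared against vehicle-treated animals.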

Data set [14] relates to Brain. Kind of data set: Free drug level in spontaneously hypertensive rat brain at 10 mg/kg measured after 4 hrs. In kind it is ADME, organism-based. The note with it: in vivo. More on the design: dose 10 mg/kg. The gist of the method: as §1
Data set [15] addresses 11-beta-HSD2 (Homo sapiens). Kind of data set: Inhibition of human microsomal 11beta-HSD2 assessed as inhibition of […] by cell-based assay.
Data set [16] deals with Plasma. The data set can be described thus: Free plasma concentration in spontaneously hypertensive rat at 10 mg/kg measured after 4 hrs. In kind it is ADME, organism-based. More on the design: dose 10 mg/kg. To be noted: in vivo. The gist of the method:
as §1

Data set [17] has as its system Mus musculus. Kind of data set: Antihypertensive activity in telemeterized 11beta-HSD1 KO mouse assessed as reduction in systolic BP at 30 mg/kg/day for 11 days. The format is functional. The gist of the method:
as §2

A short description of data set [18]: Ratio of drug level in brain to plasma of spontaneously hypertensive rat at 10 mg/kg. The format is ADME, organism-based. More on the design: dose 10 mg/kg. The note with it: read-out: BPR. The gist of the method: as §1
The test system of data set [19] is Rattus norvegicus. The data set can be described thus: Antihypertensive activity in spontaneously hypertensive rat model assessed as reduction in heart rate at 10 mg/kg for 7 days. In kind it is functional, organism-based. More on the design: dose 10 mg/kg. The gist of the method: as §3
A short description of data set [20]: Plasma concentration in spontaneously hypertensive rat model at 10 mg/kg measured after 24 hrs. The format is ADME, organism-based. More on the design: dose 10 mg/kg. The gist of the method: as §1
A short description of data set [21]: Total drug level in spontaneously hypertensive rat brain at 10 mg/kg measured after 4 hrs. In kind it is ADME, organism-based. More on the design: dose 10 mg/kg. The note with it: read-out: Drug uptake. The gist of the method: as §1
Data set [22] concerns Rattus norvegicus. Kind of data set: Antihypertensive activity in spontaneously hypertensive rat model assessed as reduction in diastolic BP at 10 mg/kg for 7 days. Also on record: dose 10 mg/kg. In kind it is functional, organism-based. The gist of the method: as §3
Data set [23] can be described thus: Plasma concentration in spontaneously hypertensive rat model at 10 mg/kg measured after 4 hrs. In kind it is ADME, organism-based. More on the design: dose 10 mg/kg. The gist of the method: as §1

In the case of `CCS(=O)(=O)CCCC12CCC(c3nnc(-c4ccccc4C(F)(F)F)n3C)(CC1)CC2` [MK-0736], the Activity in the data set listed under Homo sapiens [1] was -7.7 mmHg; in the data set filed under Homo sapiens [2] it was -4.4 mmHg.

On to `[3H]c1cc(-c2nnc(C34CCC(c5noc(C(C)(F)F)n5)(CC3)CC4)n2C)c(C(F)(F)F)cc1[3H]`, for which the Kd in data set [3] is 11 nM.

As for `F[C@H]1C[C@](c2ccc(Cl)cc2)(c2nnc(C3CC3)n2C2CC2)C1`, the figures for the Activity in the data set listed under Homo sapiens [4] and in the data set filed under Homo sapiens [5] were -7.9 mmHg and -5.4 mmHg, respectively.

Consider `Cn1c(-c2ccccc2C(F)(F)F)nnc1C12CCC(c3noc(C(C)(F)F)n3)(CC1)CC2`, for which the concentration at 24 h in [6] stood at 3.4 µM; in data set [7], 55.4 µM; in data set [20], 25.4 µM. Also, the figures for the “Drug uptake(free)” value in the data set on Brain [8] and with Brain [14] were 2.4 µM and 3 µM, respectively. Besides, the “Cp(f)” value worked out at 2.4 µM with Plasma [9] and 2.5 µM in the data set on Plasma [16]. In [3] (tested as the 3H-labelled form), the Bmax is 55500 fmol/mg. The Activity with Mus musculus [10] is given as -8 mmHg; in the data set with Rattus norvegicus [13], greater than 15 mmHg; with Mus musculus [17], -5.8 mmHg. Besides, the concentration at 4 h came to 4.4 µM in data set [11], 60.5 µM in data set [21] and 25 µM in data set [23]. Moreover, the IC50 in data set [12] is 4.5 nM; in [15], 3100 nM. This compound yielded an inhibitory constant (Ki) in [12] of 7 nM. The Kp in [18] was greater than 1. Besides, the result in the data set on Rattus norvegicus [19] and in the data set with Rattus norvegicus [22] was Active.

For the compound `CCS(=O)(=O)CC12CCC(c3nnc(-c4ccccc4C(F)(F)F)n3C)(CC1)CC2`, the concentration at 24 h in data set [6] was determined as 0.7 µM; in [7], 0.8 µM; in data set [20], 10.2 µM. Also, the “Drug uptake(free)” value in the data set with Brain [8] was 0.2 µM; with Brain [14], 1.3 µM. Besides, the “Cp(f)” value in the data set with Plasma [9] came out at 2.1 µM; in the data set with Plasma [16], 8 µM. The concentration at 4 h came out at 2.1 µM in data set [11], 3.1 µM in data set [21] and 27.7 µM in data set [23]. Moreover, 9.1 nM corresponded to half-maximal inhibition in data set [12] (IC50). This compound returned an inhibition constant Ki in data set [12] of 13.1 nM. Also, the Activity in the data set with Rattus norvegicus [13] is on record as 3 mmHg. For the same compound, in data set [18], the Kp was less than 1. Besides, the outcome with Rattus norvegicus [19] and with Rattus norvegicus [22] was Active.

`Cn1c(-c2ccccc2C(F)(F)F)nnc1C12CCC(c3nc(-c4ccc(F)cc4)no3)(CC1)CC2`: the concentration at 24 h in data set [6] amounted to 0.2 µM; in [7] it was 39.1 µM; in data set [20], 12.1 µM. In addition, the figures for the “Drug uptake(free)” value with Brain [8] and with Brain [14] were 0.06 µM and 0.08 µM, respectively. Besides, the results for the “Cp(f)” value in the data set on Plasma [9] and with Plasma [16] were 0.05 µM and 0.07 µM, respectively. For the same compound, the concentration at 4 h in data set [11] worked out at 0.2 µM; in data set [21], 44.4 µM; in [23] it was 13.9 µM. The Activity in the data set on Rattus norvegicus [13] is given as greater than 15 mmHg. Besides, in [18], the Kp is greater than 1. For the same compound, the result in the data set with Rattus norvegicus [19] and with Rattus norvegicus [22] was Active.

Turning to `CCS(=O)(=O)CCC12CCC(c3nnc(-c4ccccc4C(F)(F)F)n3C)(CC1)CC2`, the concentration at 24 h in data set [6] was found to be 0.7 µM; in [7] it was 0.7 µM; in data set [20] it was 6 µM. Moreover, the “Drug uptake(free)” value with Brain [8] came out at 0.2 µM; in the data set on Brain [14], 0.5 µM. In addition, the “Cp(f)” value in the data set with Plasma [9] is 1.9 µM; with Plasma [16], 9.5 µM. Besides, the concentration at 4 h in data set [11] is 5.1 µM; in [21] it was 5 µM; in data set [23], 24.2 µM. This compound also displayed an IC50 in [12] of 6 nM. Also, in data set [12], the Ki worked out at 3.9 nM. Further, the Activity in the data set on Rattus norvegicus [13] is 3 mmHg. For the same compound, the Kp in [18] was less than 1. For the same compound, the result in the data set with Rattus norvegicus [19] and in the data set with Rattus norvegicus [22] was Active.

In general, Kd refers to the constant that tells how readily two partners part at equilibrium. Low readings indicate higher affinity, high ones lower affinity. One may read the IC50 as the point on the concentration scale where inhibition reaches its midpoint. The Ki is a dissociation constant, usually derived from enzyme kinetics or from competition with a known ligand. The low end stands for tighter binding, the high end for weaker binding.
